Experimental data of several laboratories.
Protocols differ between the studies behind these lines.
Target: Insulin receptor-related protein (INSRR, Homo sapiens, UniProt P14616)

SMILES | assay | conditions | endpoint | value
CCN(CC)CCNC(=O)c1c(C)[nH]c(/C=C2\C(=O)Nc3ccc(F)cc32)c1C | enzyme activity, inhibitor | 10 µM | inhibition | 78%
O=C(O)[C@@H]1[C@@H](Cn2nnc3ccccc3c2=O)CC[C@H]1C(=O)c1ccc(OCCC2CCOCC2)cc1 | cell-free assay, competition with immobilised ligand | 1 µM | remaining binding | 100%
COc1cc(/C=C/C(=O)CC(=O)/C=C/c2ccc(O)c(OC)c2)ccc1O | enzyme activity, inhibitor | 1 µM | activity vs control | 84%
CC(=O)c1c(NS(C)(=O)=O)c2cc(-c3ccc(Cl)cc3)c(-c3ccc(Cl)cc3Cl)nc2n(C)c1=O | cell-free assay, competition with immobilised ligand | 1 µM | remaining binding | 93%
CC(C)(C)c1nc(-c2cccc(NS(=O)(=O)c3c(F)cccc3F)c2F)c(-c2ccnc(N)n2)s1 | enzyme activity, inhibitor, radiometric | 1 µM | remaining activity | 103%
COc1cc(Nc2cnc(C#N)c(O[C@H](C)CN(C)C)n2)ncc1-c1cnn(C)c1 | enzyme activity, inhibitor, radiometric | 1 µM | remaining activity | 103%
Cc1nc(Cc2cccc(C(F)(F)F)c2)sc1-c1ccc(C(N)=O)nc1 | cell-free assay, competition with immobilised ligand | 1 µM | remaining binding | 100%
O=C1NC(=O)c2cc(Nc3ccc(F)cc3)c(Nc3ccc(F)cc3)cc21 | cell-free assay | 0.5 µM | remaining signal | 111%
CC(C)(O)[C@H]1CC[C@H](Nc2ccc3ncc(-c4cccc(C(F)(F)F)c4)n3n2)CC1 | enzyme activity, inhibitor | 1 µM | remaining activity | 77%
O=C(N[C@H]1CCCCC/C=C\C2C[C@@]2(C(=O)O)NC(=O)[C@@H]2C[C@@H](Oc3ccncc3)CN2C1=O)OC1CCCC1 (stereo partly shown) | binding, competition with immobilised ligand | 1 µM | remaining binding | 100%
Cc1ccc(NC(=O)c2ccc(C)c(C(F)(F)F)c2)cc1C#Cc1nn(C2CCC(O)CC2)c2ncnc(N)c12 (stereo not shown) | cell-free assay | 10 µM | remaining signal | 107%
Cc1cc(NC(=O)c2cccc(S(F)(F)(F)(F)F)c2)cc(-n2ccn3nc(-c4cccnc4)cc23)c1 | cell-free assay, competition with immobilised ligand | 1 µM | remaining binding | 100%
COc1cc2ncnc(Nc3ccc(Oc4ccccc4)c(C)c3C)c2cc1OC | enzyme activity, inhibitor | 1 µM | inhibition | 2%
CCS(=O)(=O)c1cc2cc(C[C@@](O)(CC(C)(C)c3ccc(F)cc3C(N)=O)C(F)(F)F)[nH]c2cn1 | cell-free assay, competition with immobilised ligand | 1 µM | remaining binding | 64%
Cc1cnc(NC2CCOCC2)nc1-n1cnc(C(=O)NC(CN)c2cc(F)cc(Cl)c2)c1 (stereo not shown) | enzyme activity, inhibitor, radiometric | 1 µM | remaining activity | 70%
O=C(Nc1cnn(-c2csc(C(=O)NC3COC3)c2)c1)Nc1c(F)cccc1Cl | enzyme activity, inhibitor | 5 µM | remaining activity | 75.9%
Nc1nc(NC2CCCCC2)sc1C(=O)c1ccccc1 | enzyme activity, inhibitor | 10 µM | remaining activity | 25%
CCN(CC)c1ccc(C2=NNC(=O)CC2C)cc1[N+](=O)[O-] (stereo not shown) | enzyme activity, inhibitor | 10 µM | remaining activity | 97%
Cc1cc(NC(=O)c2cccc3cc(-c4cccc5[nH]nc(N)c45)ccc23)ccc1F | enzyme activity, inhibitor | 0.1 µM | activity vs control | 106%
Oc1cccc(-c2nc(N3CCOCC3)c3oc4ncccc4c3n2)c1 | enzyme activity, inhibitor | 10 µM | remaining activity | 89%
Cc1ccc(Nc2nccc(N(C)c3ccc4c(C)n(C)nc4c3)n2)cc1S(N)(=O)=O | enzyme activity, inhibitor | 10 µM | inhibition | 41%
FC(F)c1nc2ccccc2n1-c1nc(N2CCOCC2)nc(N2CCOCC2)n1 | enzyme activity, inhibitor | 10 µM | remaining activity | 88%
CN([C@@H]1CCc2c(CC(=O)O)c3cc(S(C)(=O)=O)ccc3n2C1)S(=O)(=O)c1ccc(F)cc1 | cell-free assay, competition with immobilised ligand | 1 µM | remaining binding | 100%
Cc1sc(C(=O)NC2COC2)cc1-n1cc(NC(=O)Nc2c(F)cccc2Cl)cn1 | enzyme activity, inhibitor | 10 µM | remaining activity | 71.9%
CNC(=O)c1cc(Oc2ccc(NC(=O)Nc3ccc(Cl)c(C(F)(F)F)c3)cc2)ccn1 | enzyme activity, inhibitor | 0.3 µM | inhibition | -25%
Cc1ccc(C(=O)NCc2ccsc2)cc1C#Cc1cn(C(C)C)c2ncnc(N)c12 | enzyme activity, inhibitor | 1 µM | activity vs control | 105%
O=C1Nc2ccc(Cl)cc2C1=Cc1cc(Cl)c(O)c(Cl)c1 | cell-free assay | 0.5 µM | remaining signal | 100%
O=C(NC[C@@H]1[C@H]2CN(C(=O)OCc3cc(C(F)(F)F)cc(C(F)(F)F)c3)C[C@@H]12)c1ccc2[nH]nnc2c1 | cell-free assay, competition with immobilised ligand | 1 µM | remaining binding | 83%
